Experimental data as given in ChEMBL document CHEMBL1129494, “Structure-based design of lipophilic quinazoline inhibitors of thymidylate synthase” (J Med Chem, 1996).

Assays:
[1] = target: Thymidylate synthase (Escherichia coli) (UniProt C3SWJ7)
[2] = target: Thymidylate synthase (Escherichia coli) (UniProt C3SWJ7); remark: listed apart in the source
L1210 [3] = assay: Inhibition of murine L1210 cell line tissue culture growth; format: functional, cell-based; details: Mus musculus
In short: (§1)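 Murine L1210 leukemia cells seeded at 1000 cells/well in RPMI-1640 containing 5% fetal calf serum and 0.5% DMSO, exposed to nine 2-fold serial dilutions for 3 days. Growth was read by MTT (4 h), with formazan dissolved in DMSO and measured spectrophotometrically. IC50 comes from semilog concentration plots of the mean of four assessments per dilution versus control growth.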

GC3/MTK- [4] = assay: Activity for growth inhibition in tissue culture of thymidine kinase-deficient human adenocarcinoma cell line (GC3/M TK-)value in parenthesis indicates % inhibition; format: functional, cell-based
[5] = target: Thymidylate synthase (Homo sapiens) (UniProt P04818)
Sequence of Thymidylate synthase (Homo sapiens) (P04818 2-313 limits assumed): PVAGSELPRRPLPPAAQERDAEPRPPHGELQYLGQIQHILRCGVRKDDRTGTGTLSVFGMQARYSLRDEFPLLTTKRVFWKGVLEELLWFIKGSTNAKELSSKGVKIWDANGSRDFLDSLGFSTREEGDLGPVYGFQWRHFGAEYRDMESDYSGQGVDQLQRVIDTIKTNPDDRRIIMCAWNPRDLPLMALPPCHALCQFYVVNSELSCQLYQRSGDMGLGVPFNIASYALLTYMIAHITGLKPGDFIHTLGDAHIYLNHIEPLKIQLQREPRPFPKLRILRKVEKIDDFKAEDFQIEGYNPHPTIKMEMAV

CCRF-CEM [6] = assay: (§2) Inhibition of CCRF-CEM (human leukemia) cell growth in vitro.; format: functional, cell-based
In short: (§3)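 MTT colorimetric growth assay (modified Mosmann) in CCRF-CEM human leukemia cells seeded at 10 000 cells/well in RPMI-1640 with 5% fetal calf serum and 0.5% DMSO. Nine 2-fold serial dilutions of compound, 5 day incubation, then 4 h MTT and formazan dissolved in DMSO for spectrophotometric reading. IC50 taken from semilog plots of the mean of four growth assessments per dilution relative to control cultures.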

[7] = target: Thymidylate synthase (Homo sapiens) (UniProt P04818); remark: listed apart in the source
GC3/MTK- [8] = assay: (§4) Inhibitory activity of compound against growth of thymidine kinase-deficient human adenocarcinoma cell line (GC3/M TK-) in tissue culture; format: functional; parameters: concentration or dose not given beside the values
In short: (§5)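 MTT colorimetric growth assay in the thymidine kinase-deficient human adenocarcinoma line. Seeded at 10 000 cells/well in RPMI-1640 with 10% fetal calf serum and 0.5% DMSO. Nine 2-fold serial dilutions of compound, 5 day incubation, then 4 h MTT. Formazan dissolved in DMSO and read spectrophotometrically. IC50 taken from semilog plots of the mean of four growth assessments per dilution, relative to control cultures.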

L1210 [9] = assay: Inhibition of L1210 (murine leukemia) cell growth in vitro.; format: functional, Mus musculus; parameters: concentration or dose not given beside the values
In short: as §1

GC3/MTK- [10] = assay: Inhibition of GC3/M TK- (human adenocarcinoma) cell growth in vitro.; format: functional, cell-based
In short: (§6)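 Thymidine kinase-deficient human adenocarcinoma GC3/M TK- cells seeded at 10 000 cells/well in RPMI-1640 with 10% fetal calf serum and 0.5% DMSO. Compound given as nine 2-fold serial dilutions over a 5 day incubation, then 4 h MTT and spectrophotometric formazan read after DMSO dissolution. IC50 from semilog plots of the mean of four growth assessments relative to control cultures.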

CCRF-CEM [11] = assay: as §2; format: functional; parameters: concentration or dose not given beside the values
In short: as §3

CCRF-CEM [12] = assay: Activity for growth inhibition in tissue culture of human leukemias (CCRF-CEM); format: functional, cell-based
In short: as §3

CCRF-CEM [13] = assay: Activity for growth inhibition in tissue culture of human leukemias (CCRF-CEM). value in parenthesis indicates % inhibition; format: functional, cell-based
GC3/MTK- [14] = assay: as §4; format: functional
In short: as §5

CCRF-CEM [15] = assay: Inhibitory activity of compound against growth of human leukemias (CCRF-CEM) cell line in tissue culture; format: functional
In short: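 CCRF-CEM human leukemia cells seeded at 10 000 cells/well in RPMI-1640 with 5% fetal calf serum and 0.5% DMSO. Exposed to nine 2-fold serial dilutions for 5 days, followed by 4 h with MTT. Formazan dissolved in DMSO and measured spectrophotometrically. IC50 read from semilog plots of the mean of four growth assessments per dilution versus control growth.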

CCRF-CEM [16] = assay: Inhibitory activity of compound against growth of human leukemias (CCRF-CEM) cell lne in tissue culture; format: functional
In short: as §3

GC3/MTK- [17] = assay: Inhibition of GC3/M TK- (human adenocarcinoma) cell growth in vitro; Insoluble.; format: functional, cell-based
In short: as §6

CCRF-CEM [18] = assay: Activity for growth inhibition in tissue culture of human leukemias (CCRF-CEM); Insoluble.; format: functional, cell-based
In short: as §3

L1210 [19] = assay: Activity for growth inhibition in tissue culture of murine (L1210); Insoluble; format: functional, cell-based, Mus musculus
In short: as §1

CCRF-CEM [20] = assay: Activity for growth inhibition in tissue culture of human leukemias (CCRF-CEM). value in parenthesis indicates % inhibition.; format: functional, cell-based

Sequence of Thymidylate synthase (Escherichia coli) (C3SWJ7 1-264): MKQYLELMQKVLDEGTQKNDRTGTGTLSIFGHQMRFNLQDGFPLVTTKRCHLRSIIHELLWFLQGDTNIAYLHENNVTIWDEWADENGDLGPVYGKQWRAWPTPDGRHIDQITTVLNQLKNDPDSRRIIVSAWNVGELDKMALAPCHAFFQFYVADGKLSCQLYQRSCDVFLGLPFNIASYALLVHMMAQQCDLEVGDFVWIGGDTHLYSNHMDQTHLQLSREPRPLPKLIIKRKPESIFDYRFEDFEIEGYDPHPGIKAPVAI

Structure (SMILES)	Kis [1] [µM]	Kii [2] [µM]	IC50 (L1210 [3]) [µM]	IC50 (GC3/MTK- [4]) [µM]	Kis [5] [µM]	IC50 (CCRF-CEM [6]) [µM]	Kii [7] [µM]	Inhibition (GC3/MTK- [8]) [%]	Inhibition (L1210 [9]) [%]	IC50 (GC3/MTK- [10]) [µM]	Inhibition (CCRF-CEM [11]) [%]	IC50 (CCRF-CEM [12]) [µM]	IC50 (CCRF-CEM [13]) [µM]	Inhibition (GC3/MTK- [14]) [%]	Inhibition (CCRF-CEM [15]) [%]	Inhibition (CCRF-CEM [16]) [%]	IC50 (GC3/MTK- [17])	IC50 (CCRF-CEM [18])	IC50 (L1210 [19])	IC50 (CCRF-CEM [20]) [µM]
C#CCN(Cc1ccc2nc(C)nc(O)c2c1)c1ccc(S(=O)(=O)N2CCNCC2)cc1	0.1	0.28	> 50	> 50	0.063	48	0.071	47	47											
C#CCN(Cc1ccc2nc(C)nc(O)c2c1)c1ccc(C#N)cc1	0.15	0.33	> 5		0.076		0.17		35	> 5	10	> 5								
Cc1nc(O)c2cc(CN(C)c3ccc(Cc4ccccc4)cc3)ccc2n1	> 1	> 1	2.8	> 5	> 1	3.4	> 1													
C#CCN(Cc1ccc2nc(C)nc(O)c2c1)c1ccc(C(=O)c2ccccc2)cc1	0.094	0.47	7.7		0.11	> 7.7	0.16			6.2	40									
C#CCN(Cc1ccc2nc(C)nc(S)c2c1)c1cccc(C(F)(F)F)c1	0.18	0.36	> 5.6	> 5.6	1.3	> 5.6	2.3				30									
C#CCN(Cc1ccc2nc(C)nc(O)c2c1)c1ccc(C(=O)NC(CCC(=O)O)C(=O)O)cc1 (stereo not given)	0.0048		0.045		0.0085		0.0071			0.048		0.029								
C#CCN(Cc1ccc2nc(C)nc(O)c2c1)c1ccc(S(=O)(=O)NCC(=O)O)c(C(F)(F)F)c1	0.0059	0.015	> 75		0.0096		0.019	28		> 77			> 77							
Cc1nc(O)c2cc(CNc3ccc(S(=O)(=O)c4ccccc4)cc3)ccc2n1	2	17	> 14.7		1	> 14.7	2.2	10	40	> 14.7	33									
C#CCN(Cc1ccc2nc(C)nc(O)c2c1)c1ccc([N+](=O)[O-])cc1	0.068	0.17	4.7		0.056	> 4.8	0.098			> 4.8	8									
C#CCN(Cc1ccc2nc(C)nc(O)c2c1)c1ccc(C#N)c(Cl)c1	0.035	0.1	4.5		0.037	> 6.7	0.079			6.7				25	10					
C#CCN(Cc1ccc2nc(C)nc(O)c2c1)c1cccc(CC)c1	5	24	> 5	> 5	2.7		3.8		25		26		> 5	20						
C#CCN(Cc1ccc2nc(C)nc(O)c2c1)c1cccc(I)c1	0.33	1.4	> 5.3		0.16		0.44	35		> 5.3	10		> 5.3							
C#CCN(Cc1ccc2nc(C)nc(O)c2c1)c1ccc(C#N)c(C(F)(F)F)c1	0.015	0.047	> 2.8		0.081		0.14		>15											
C#CCN(Cc1ccc2nc(C)nc(O)c2c1)c1ccc([N+](=O)[O-])c(C(F)(F)F)c1	0.038	0.073	5		0.074	10.5	0.15													
CCN(Cc1ccc2nc(C)nc(O)c2c1)c1ccc(C(=O)C(F)(F)F)cc1	0.18	1	3.4		0.13	> 4	0.49	10		> 4	10									
C#CCN(Cc1ccc2nc(C)nc(O)c2c1)c1cccc(C(C)O)c1 (stereo not given)	2.4	8.3	> 49		1.7		3.6		35	49	33		> 49							
C#CCN(Cc1ccc2nc(C)nc(O)c2c1)c1cccc(Br)c1	0.92	3.3	1.8		0.65	> 5.7	0.84			5.3	20									
C#CCN(Cc1ccc2nc(C)nc(O)c2c1)c1cccc(C)c1	3.4	16	> 5	> 5	1.4	> 5	3.4		30					34		20				
C#CCN(Cc1ccc2nc(C)nc(O)c2c1)c1ccccc1			> 6.5			> 10.7			35	> 10.7				24		29				
C#CCN(Cc1ccc2nc(C)nc(O)c2c1)c1ccc(S(=O)(=O)C(F)(F)F)cc1	0.042	0.064	> 2.75	> 2.75	0.021		0.028		45				> 2.75							
C#CCN(Cc1ccc2nc(C)nc(O)c2c1)c1ccc(S(N)(=O)=O)c(C(F)(F)F)c1	0.024	0.061			0.036		0.07										Insoluble	Insoluble	Insoluble	
C#CCN(Cc1ccc2nc(C)nc(O)c2c1)c1ccc(S(N)(=O)=O)cc1	0.1	0.41	20		0.064	> 26	0.084			> 26										
C#CCN(Cc1ccc2nc(C)nc(O)c2c1)c1ccc(S(=O)(=O)N2CCOCC2)cc1	0.039	0.15	3.1		0.045	4.5	0.091			5.2										
C#CCN(Cc1ccc2nc(C)nc(O)c2c1)c1ccc(S(=O)(=O)c2ccccc2)cc1			0.86			1.44				1.76										
C#CCN(Cc1ccc2nc(C)nc(O)c2c1)c1cccc(CO)c1	1.7	5.1	48		0.62		1.2	22		> 54	30									> 54
CCN(Cc1ccc2nc(C)nc(O)c2c1)c1ccc(S(=O)(=O)c2ccccc2)cc1	0.077	0.24	0.66		0.034	2.7	0.13			2.6										
C#CCN(Cc1ccc2[nH]c(N)nc(=O)c2c1)c1ccc(C(=O)NC(CCC(=O)O)C(=O)O)cc1 (stereo not given)			1.57							2.13										
C#CCN(Cc1ccc2nc(C)nc(O)c2c1)c1cccc(C#C)c1	0.86	2.7	> 2.4		0.41		0.68		5		15		> 2.4							
C#CCN(Cc1ccc2nc(C)nc(O)c2c1)c1ccc([S+]([O-])c2ccccc2)cc1 (stereo not given)	0.16	0.55	1.7		0.061	4.5	0.11			3.9										
